UBC13 inh: human UBC13 polyubiquitination inhibition. UBC13 polyubiquitin chain formation, TR-FRET. inhibition, % at 20 µM. 330,000 compounds, 0.47% hits; in the data active means inhibition above about 45%, passing the limit was not always enough
Target sequence (P61088 whole entry, looked up): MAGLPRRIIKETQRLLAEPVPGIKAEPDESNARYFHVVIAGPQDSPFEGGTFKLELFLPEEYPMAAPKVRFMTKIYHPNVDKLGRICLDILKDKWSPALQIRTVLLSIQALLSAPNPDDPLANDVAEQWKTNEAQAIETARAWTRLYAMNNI
UBC9 SUMO inh: blocks human SUMOylation mediated by UBC9; inhibition, % at 35 µM; 290,000 compounds, 0.36% hits; P63279; HTRF SUMOylation assay, SAE1/SAE2 + UBC9, in vitro; in the data active means inhibition above about 50%, passing the limit was not always enough
Target sequence (P63279 whole entry, looked up): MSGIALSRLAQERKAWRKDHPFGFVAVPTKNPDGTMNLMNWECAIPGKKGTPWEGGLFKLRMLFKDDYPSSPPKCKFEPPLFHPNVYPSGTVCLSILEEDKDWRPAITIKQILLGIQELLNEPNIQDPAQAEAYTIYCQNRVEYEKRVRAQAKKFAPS
Rin1-Abl PPI inh: inhibitors of human Rin1-Abl protein interaction. inhibition, % at 7.35 µM. TR-FRET Rin1/Abl binding, biochemical. P00519+Q13671. 360,000 compounds, 0.4% hits; in the data active means inhibition above about 5%, passing the limit was not always enough
RBBP9 inh: human RBBP9 hydrolase inhibition; O75884; recombinant RBBP9, FP-Rh probe fluorescence polarization; inhibition, % at 7.94 µM; 220,000 compounds, 0.2% hits;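 active means inhibition above the campaign mean of all tested compounds plus 3 SD, cut at about 14% in these data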;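 further: plate controls were DMSO wells with RBBP9 for no effect and wells lacking RBBP9 protein for full effect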
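Measured by – fluorescence polarization · Test system – RBBP9 protein · Input – 2.5 µM RBBP9 dispensing solution, before mixing · Measure – percent inhibition from mP, scaled between DMSO and no-protein wells · Benchmarks – DMSO-treated enzyme wells and wells lacking RBBP9 · Times – preincubation 30 min plus labeling 45 min at 25 °C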
PREPL inhibitor: inhibitors of human prolyl oligopeptidase-like enzyme PREPL; 320,000 compounds, 0.68% hits; inhibition, % at 5.96 µM; recombinant PREPL, fluorescence polarization activity-based probe; in the data active means inhibition above about 43%;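 further: 0% = enzyme with DMSO and 100% = wells lacking enzyme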
ALR inh: blocks human ALR sulfhydryl oxidase activity; P55789; purified ALR, DTT oxidation, H2O2 HRP-luminol luminescence; inhibition, % (test concentration not listed); 290,000 compounds, 3.8% hits; AID 485317;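 active means mean replicate inhibition above about 79%, with every replicate also reaching it, limit read from the data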
An asterisk follows results filed as active; u = inconclusive; x = no result shown. Rows were chosen to be rich in hits. Some 4.3% of all compounds tested hit in one or more screens of this group.

SMILES | UBC13 inh | UBC9 SUMO inh | Rin1-Abl PPI inh | RBBP9 inh | PREPL inhibitor | ALR inh
Cc1ccc(S(=O)(=O)N2CCOCC2)cc1NC(=O)CSc1nnc(NC2CC2)s1 | 7 | x | 2 | x | 9 | -14
Cc1sc(NC(=O)CSc2nc(O)cc(=O)[nH]2)nc1-c1ccccc1 | -1 | 13 | 2 | -1 | 1 | 99*
CCOCC(=O)Nc1nc2ccc(C)cc2s1 | -1 | 14 | 1 | -6 | -11 | 97*
COc1cccc(N2CCN(S(=O)(=O)c3cn(C)cn3)CC2)c1 | -10 | 10 | 5 | x | 14 | 96*
CCN(CC)c1ccc(/C=N/NC(=O)c2ccc3nc[nH]c3c2)c(O)c1 | -14 | -82 | -6 | 7 | 33 | 97*
CCOC(=O)C1CC(C)=C(C)CC1C(=O)O (centres undefined) | 6 | 11 | 3 | -4 | -1 | -6
O=C(NCC(c1ccco1)N1CCCCC1)C(c1ccccc1)c1ccccc1 (centres undefined) | 14 | 13 | 3 | 0 | 0 | 94*
Oc1ccc(N2Cc3ccccc3C2)cc1 | 0 | -14 | -1 | x | 9 | 84*
CCOc1ccc(CNc2ccc3c(c2)ncn3C(C)(C)C)cc1 | 8 | 28 | 0 | x | 28 | 68
COc1ccc(N2CCN(C(=O)c3ccc(C)cc3Cl)CC2)cc1 | -4 | 10 | 1 | 4 | 11 | 92*
Cc1sc2nc(CSCC(=O)Nc3ccc(OC(F)F)cc3)[nH]c(=O)c2c1C | 6 | 6 | 4 | 5 | 2 | 97*
CC(=O)Nc1nnc(SCc2cc(=O)c(OC(=O)c3ccccc3)co2)s1 | -2 | 8 | 3 | 2 | 7 | -6
Cc1cc(NC(CC(C)C)C(=O)O)nc(Cc2ccccc2)n1 (centres undefined) | 3 | -1 | -5 | -5 | 2 | -11
CCn1c(=O)c2cc(C(=O)NCCOC)sc2c2ccccc21 | 22 | 8 | 0 | x | 2 | 0
N#Cc1c(-c2ccccc2)cc(-c2cccs2)nc1SCC(=O)O | 1 | -2 | 4 | x | 13 | 99*
CC1(C)CC2(CCO1)C(Nc1ccccc1)=NC(=S)N2c1ccccc1 (centres undefined) | 2 | -13 | x | 0 | 2 | 0
Cc1cccc(C(=O)N/N=C/c2coc3ccccc3c2=O)c1 | 4 | 14 | 1 | x | 0 | 89*
S=c1[nH]nc(-c2ccncc2)n1Cc1ccco1 | 3 | 6 | 0 | 0 | -2 | 96*
C#CCOCCOCCOCCNc1nc(N2CCN(C(=O)CCCCCCCCCCNC(=O)Cn3cc(C[C@@H](C)O)nn3)CC2)nc(N2CCN(C(=O)CCCCCCCCCCNC(=O)[C@H](CCCCN)n3cc(CCCC(=O)O)nn3)CC2)n1 | 44 | x | 6 | x | 18 | -31
COc1ccc(C(=O)Nc2ccccc2C(=O)O)cc1Cl | 6 | -3 | 1 | -2 | -9 | 52
Cc1cc(C)cc(Cn2ncc(Cl)c(Cl)c2=O)c1 | x | -7 | x | 4 | 5 | 96*
Cc1ccc2cc([N+](=O)[O-])ccc2n1 | -7 | 16 | 3 | -5 | 9 | -12
CC(=O)NC1=NN(C(C)=O)C(c2ccc(F)cc2)S1 (centres undefined) | 2 | 9 | 3 | 6 | 9 | 4
O=C(c1ccccn1)N1CCCC(N2CCN(c3ccc(F)cc3)CC2)C1 (centres undefined) | 7 | -9 | -2 | x | 5 | 97*
CC(C)NS(=O)(=O)c1ccc2c3c(cccc13)CC2 | 12 | 5 | 3 | -3 | 0 | -16
SMILES | UBC13 inh | UBC9 SUMO inh | Rin1-Abl PPI inh | RBBP9 inh | PREPL inhibitor | ALR inh
CCn1c(=NC(=O)CSC(C)=O)sc2cc(F)ccc21 | 4 | 18 | 0 | -1 | 3 | 98*
CC1(C(=O)Nc2ccc3c(c2)OCO3)Cc2c(-c3ccc4c(c3)OCO4)ccnc2O1 (centres undefined) | x | x | -3 | x | x | x
C=CCNc1nc(C(=O)OCC(=O)c2ccc(C)c([N+](=O)[O-])c2)cs1 | -8 | 4 | 3 | x | 7 | -4
COc1ccc(N(C(C)C(=O)N(C)Cc2ccccc2)S(C)(=O)=O)cc1 (centres undefined) | 1 | 7 | 0 | x | 4 | -8
COc1ccc(N(CC(=O)N2CCOCC2)S(C)(=O)=O)cc1 | -3 | 10 | 0 | x | 5 | -8
COc1cc(/C=N/Nc2ccccc2)ccc1O | 1 | 20 | 1 | x | 5 | 99*
CCOC(=O)c1cc(-c2ccc(Cl)cc2)nc2c1c(C)nn2CCC#N | u | 0 | 1 | -8 | 6 | -6
CC(C)CCNC(=O)C1CCN(S(=O)(=O)c2ccc3c(c2)CCC(=O)N3)CC1 | -2 | 9 | 2 | -11 | 2 | 84*

High-throughput results (PubChem)
